{"source": "paper PMC3371134", "about": "(Journal of Neurochemistry, 2012)", "key": {"[1]": {"test_system": "centrin 2 (Cetn2)", "test": "Yeast two-hybrid", "type": "binding, mouse", "conditions": "LexA and VP16 fusions, lacZ reporter, X-gal", "method_in_brief": "(§1)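 Mouse coding sequences (from brain cDNA) were cloned as galactose-inducible LexA and VP16 fusions and co-transformed into S260 yeast, selected on glucose Trp−/Ura− plates. Colonies on filters were switched to galactose for induction, then assayed for lacZ with X-gal. Autoactivation was checked against LexA/VP16 control vectors. Blue within 1 h was scored positive; blue at 2–4 h was scored weak.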"}, "[2]": {"test_system": "CaM", "conditions": "ref Putkey et al., 2008; cited from earlier work"}, "[3]": {"test_system": "calneuron 1 (Caln1)", "test": "Yeast two-hybrid", "type": "binding, mouse", "conditions": "LexA and VP16 fusions, lacZ reporter, X-gal", "method_in_brief": "as §1"}, "[4]": {"conditions": "cited from earlier work"}, "[5]": {"test_system": "calmodulin-like 4 (Calml4)", "test": "Yeast two-hybrid", "type": "binding, mouse", "conditions": "LexA and VP16 fusions, lacZ reporter, X-gal", "method_in_brief": "as §1"}, "[6]": {"test_system": "calcineurin B (CnB)", "test": "Yeast two-hybrid", "type": "binding, mouse", "conditions": "LexA and VP16 fusions, lacZ reporter, X-gal", "method_in_brief": "as §1"}, "[7]": {"test_system": "calmodulin-Sepharose", "test": "CaM-Sepharose pulldown of Myc-tagged proteins expressed in COS-7 cells", "type": "binding", "conditions": "for CaM-Sepharose pulldown, calcium-replete: 5mM CaCl2; for CaM-Sepharose pulldown, calcium-replete / CaM-Sepharose pulldown, calcium-poor: TX-buffer pH 6.9, overnight at 4°C, anti-Myc western blot; for calcium dependence of CaM binding / overall CaM binding: 5mM CaCl2 or 5mM EGTA, summary in Discussion; for CaM-Sepharose pulldown, calcium-poor: 5mM EGTA", "method_in_brief": "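Myc-tagged mouse constructs (from brain cDNA) were expressed in COS-7 cells, grown in DMEM/10% FBS at 37°C and transfected at 80% confluency with 3 μg plasmid. After 48 h, cells were lysed 30 min at 4°C in TX-buffer (50 mM Tris-HCl pH 6.9, 0.5% Triton X-100, protease inhibitors). Cleared lysate was incubated overnight at 4°C with CaM-Sepharose, then washed 3× and detected by SDS-PAGE/anti-Myc (9E10) western blot with ECL.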"}}, "note": "Entries after “also recorded” stand apart in the source; their conditions may differ. Like-named read-outs stand apart in the source and are kept apart here.", "data": [{"substance": "PEP-19: calmodulin binding IQ motif protein, 62 amino acids", "values": [{"measurement": "interaction with Cetn2 in Y2H", "setting": "[1]", "value": "no binding was detected"}, {"measurement": "role of acidic region (EEFDIDMDAPETE) in CaM binding", "setting": "[2]", "value": "dispensable for CaM binding"}, {"measurement": "interaction with Caln1 in Y2H", "setting": "[3]", "value": "no binding was detected"}, {"measurement": "structure in solution", "setting": "[4]; NMR and circular dichroism, ref Dickerson, 2004, Dickerson et al., 2006, Kleerekoper and Putkey, 2009", "value": "disordered in solution although it has a propensity to helix formation"}, {"measurement": "interaction with Calml4 in Y2H", "setting": "[5]", "value": "no binding was detected"}, {"measurement": "interaction with CnB in Y2H", "setting": "[6]", "value": "no binding was detected"}, {"measurement": "CaM-Sepharose pulldown, calcium-replete", "setting": "[7]", "value": "associate weakly in high calcium; also recorded: interacted weakly or not at all with CaM-Sepharose under calcium-replete conditions"}, {"measurement": "calcium dependence of CaM binding / overall CaM binding", "setting": "[7]", "value": "binds preferentially to calcium-free CaM"}, {"measurement": "CaM-Sepharose pulldown, calcium-poor", "setting": "[7]", "value": "bind to CaM-Sepharose in calcium-poor (Eg) conditions; also recorded: bind CaM in low calcium conditions"}]}, {"substance": "neurogranin: calpacitin IQ motif protein, 78 amino acids", "values": [{"measurement": "interaction with Cetn2 in Y2H", "setting": "[1]", "value": "no binding was detected"}, {"measurement": "interaction with Caln1 in Y2H", "setting": "[3]", "value": "no binding was detected"}, {"measurement": "structure in solution", "setting": "[4]; ref Cui et al., 2003, Ran et al.", "value": "disordered in solution"}, {"measurement": "interaction with Calml4 in Y2H", "setting": "[5]", "value": "no binding was detected"}, {"measurement": "interaction with CnB in Y2H", "setting": "[6]", "value": "no binding was detected"}, {"measurement": "CaM-Sepharose pulldown, calcium-replete", "setting": "[7]", "value": "associate weakly in high calcium"}, {"measurement": "calcium dependence of CaM binding / overall CaM binding", "setting": "[7]", "value": "strong CaM binder"}, {"measurement": "CaM-Sepharose pulldown, calcium-poor", "setting": "[7]", "value": "bind to CaM-Sepharose in calcium-poor (Eg) conditions; also recorded: bind CaM in low calcium conditions"}]}]}
